High-throughput results as filed in PubChem.
Many of the other results were omitted from the sample, so hits are more common in it than they were.
T cruzi growth-1: inhibitors of T. cruzi proliferation; T. cruzi beta-gal in NIH3T3, GalScreen luminescence, 90 h; AID 624255; inhibition, % at 8.34 µM; hit rate 5.9% among 77,000;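 active means mean inhibition above about 93%, with at least 55% of replicates each passing it, limit read from the data, passing the limit was not always enough; inconclusive means only one of those two conditions holds; inactive means neither condition holds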
GASC1 inh: KDM4C (human) demethylase inhibition; GST-KDM4C 2-372, H3K9me3 peptide, LANCE TR-FRET; inhibition, % at 12.5 µM; hit rate 0.15% among 96,000; AID 720574;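 active means mean replicate inhibition above about 25%, with at least 55% of replicates also reaching it, limit read from the data, passing the limit was not always enough; inconclusive means only one of those two conditions met; inactive means neither condition met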
Target sequence (Q9H3R0 2-372 limits assumed): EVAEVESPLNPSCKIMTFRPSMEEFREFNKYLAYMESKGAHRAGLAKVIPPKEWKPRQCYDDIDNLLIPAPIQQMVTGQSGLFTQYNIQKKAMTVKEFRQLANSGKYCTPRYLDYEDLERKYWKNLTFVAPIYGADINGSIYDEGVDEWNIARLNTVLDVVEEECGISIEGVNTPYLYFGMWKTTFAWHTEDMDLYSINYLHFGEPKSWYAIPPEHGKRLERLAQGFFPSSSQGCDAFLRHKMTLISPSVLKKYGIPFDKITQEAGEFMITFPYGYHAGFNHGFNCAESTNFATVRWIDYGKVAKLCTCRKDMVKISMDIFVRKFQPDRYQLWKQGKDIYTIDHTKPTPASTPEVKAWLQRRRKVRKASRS
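System: N-terminal GST-fused human GASC-1 (KDM4C) fragment, residues 2-372 / Amount: 10 nM GST-KDM4C in enzyme reaction / Also added: H3K9me3 peptide with Fe(II)/2OG / Times: 30 min demethylation and 1 h detection at room temperature / Signal: LANCE TR-FRET / Read-out basis: Fall in 671/618 emission ratio as inhibition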
IDH1 mut inh: blocks human IDH1 R132H reductase activity; AID 624101; inhibition, % at 10 µM; diaphorase/resazurin fluorescence, 60 min; hit rate 0.18% among 70,000; O75874; in the data active means inhibition above about 34%; inconclusive means no clear call, values can overlap the other calls; inactive means below about 11%
T cruzi growth-2: blocks T. cruzi growth in NIH3T3 host cells; shares compounds with T cruzi growth-1; T. cruzi beta-gal in NIH3T3, GalScreen luminescence, 90 h; inhibition, % at 8.35 µM; hit rate 72% among 5,600;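 active means mean replicate inhibition above about 95% and at least 55% of replicates individually reaching it, limit read from the data; inconclusive means only one of the two criteria is met; inactive means neither criterion is met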
T cruzi growth-3: blocks T. cruzi growth in NIH3T3 host cells; shares compounds with T cruzi growth-1; T. cruzi beta-gal in NIH3T3, GalScreen luminescence, 90 h; inhibition, % at 2.09 µM; hit rate 21% among 5,600; AID 651740;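 active means mean inhibition above about 95%, with at least 55% of replicates also reaching it, limit read from the data; inconclusive means meets just one of the two conditions; inactive means meets neither condition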
3T3 cytotox: kills mouse NIH/3T3 fibroblasts | shares compounds with T cruzi growth-1 | NIH/3T3 viability, CellTiter-Glo ATP luminescence, 90 h | AID 651742 | cytotoxicity (signal decrease), % at 8.35 µM | hit rate 14% among 5,600;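 active means mean signal decrease across replicates above about 35% based on untreated-well scatter, with enough replicates individually passing, limit read from the data; inconclusive means no rule stated though some were filed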
3T3 cytotox 2: NIH/3T3 (mouse) viability loss. NIH/3T3 viability, CellTiter-Glo ATP luminescence, 90 h. shares compounds with T cruzi growth-1. inhibition, % at 24.9 µM. AID 651744. hit rate 56% among 5,600;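 active means mean loss of cell viability signal at or above a set limit, and enough replicates individually reaching it; inconclusive means meets only the mean limit or only the replicate share; inactive means meets neither condition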
Numbers stand for hits.

How did COc1cc(NC(=O)COc2cc(C)cc(C)c2C)c(OC)cc1Cl do in these assays?
IDH1 mut inh: inactive

How did CC(C)C#Cc1ccc([C@@H]2[C@@H](CO)N3CCCCN(CC4CC4)C[C@@H]23)cc1 do in these assays?
T cruzi growth-1: inconclusive; GASC1 inh: inactive; T cruzi growth-2: 95.0; T cruzi growth-3: inactive; 3T3 cytotox: inconclusive; 3T3 cytotox 2: 105.8

How did O=C(O)c1cccc2cccc(SC(C(=O)O)c3ccccc3)c12 (stereo not given) do in these assays?
IDH1 mut inh: inactive

How did C[C@H]1CN([C@@H](C)CO)C(=O)Cc2cc(N(C)C)ccc2O[C@@H]1CN(C)Cc1ccc(C(F)(F)F)cc1 do in these assays?
T cruzi growth-1: 119; GASC1 inh: inactive; IDH1 mut inh: inactive; T cruzi growth-2: 111; T cruzi growth-3: inactive; 3T3 cytotox: inactive; 3T3 cytotox 2: inactive

How did O=S(=O)(Cc1ccccc1)N1CCCCN2[C@H](CO)[C@H](c3ccc(-c4ccncc4)cc3)[C@@H]2C1 do in these assays?
T cruzi growth-1: inactive; GASC1 inh: inactive

What do the screens show for `Cc1ccc(NC(=O)COc2ccc3ccccc3c2Br)c([N+](=O)[O-])c1`?
IDH1 mut inh: inactive

Results for CN(C)CC#Cc1ccc([C@H]2[C@@H](CO)N3CCCCN(S(=O)(=O)c4ccccc4F)C[C@H]23)cc1 ?
T cruzi growth-1: inactive; GASC1 inh: inactive

What do the screens show for `COc1ccc(-c2ccc(CCC(=O)O)n2-c2ccc(C(=O)O)cc2)cc1`?
IDH1 mut inh: inactive

Results for C[C@@H]1CN([C@H](C)CO)C(=O)Cc2cc(NC(=O)Nc3cccc4ccccc34)ccc2O[C@H]1CN(C)Cc1ccccc1 ?
T cruzi growth-1: inactive; GASC1 inh: inactive; IDH1 mut inh: inactive

How did O=C(CN(C1CCCCC1)S(=O)(=O)c1ccc(Cl)cc1)Nc1ccc(F)cc1F do in these assays?
IDH1 mut inh: inactive

What do the screens show for `COc1ccccc1-c1ccc([C@H]2[C@@H](C#N)N(C(=O)C3CC3)[C@@H]2CO)cc1`?
T cruzi growth-1: 102.7; GASC1 inh: inactive; T cruzi growth-2: 109.8; T cruzi growth-3: inactive; 3T3 cytotox: inactive; 3T3 cytotox 2: 34.8

Results for CC(=O)Nc1sc2c(c1C(=O)O)CCc1ccccc1-2 ?
IDH1 mut inh: inactive

Results for COCC#Cc1ccc([C@H]2[C@@H](CO)N3CCCCN(S(=O)(=O)c4cccc(OC)c4)C[C@H]23)cc1 ?
T cruzi growth-1: inactive; GASC1 inh: inactive

What do the screens show for `COc1ccc(NC(=O)CNC(=O)c2ccc(F)cc2)cc1`?
IDH1 mut inh: inactive

Results for Cc1ccccc1S(=O)(=O)N1CC[C@@H]2[C@@H](CO)N(C)c3ccc(-c4cccc(C#N)c4)cc3[C@@H]21 ?
T cruzi growth-1: 100.4; GASC1 inh: inactive; T cruzi growth-2: 98.6; T cruzi growth-3: inactive; 3T3 cytotox: inactive; 3T3 cytotox 2: 61.4

What do the screens show for `COC(=O)CN(c1ccc(C)c(C)c1)S(=O)(=O)c1ccccc1`?
IDH1 mut inh: inactive

Results for Cc1ccc(S(=O)(=O)Nc2ccc3c(c2)C(=O)N([C@@H](C)CO)C[C@H](C)[C@@H](CN(C)Cc2ccc(-c4ccccc4)cc2)O3)cc1 ?
T cruzi growth-1: inconclusive; GASC1 inh: inactive; IDH1 mut inh: inactive; T cruzi growth-2: 103.0; T cruzi growth-3: inactive; 3T3 cytotox: inactive; 3T3 cytotox 2: 87.1

What do the screens show for `Cc1ccc2nsnc2c1NC(=O)COc1ccc([N+](=O)[O-])cc1`?
IDH1 mut inh: inactive

How did COc1ccc(C#Cc2ccc3c(c2)O[C@H](CN(C)C(=O)NC2CCCCC2)[C@H](C)CN([C@H](C)CO)S3(=O)=O)cc1 do in these assays?
T cruzi growth-1: inconclusive; GASC1 inh: inactive; IDH1 mut inh: inactive; T cruzi growth-2: inconclusive; T cruzi growth-3: 113; 3T3 cytotox: inactive; 3T3 cytotox 2: inactive

Results for C[C@@H]1CN([C@@H](C)CO)C(=O)c2cc(NS(=O)(=O)c3ccccc3)ccc2O[C@@H](C)CCCCO[C@@H]1CN(C)C(=O)Nc1ccccc1 ?
GASC1 inh: inactive; IDH1 mut inh: inactive

What do the screens show for `CN1CCN(C(=O)[C@H]2[C@H](CO)[C@H]3Cn4c(cccc4=O)[C@@H]2N3Cc2ccncc2)CC1`?
T cruzi growth-1: active; GASC1 inh: inactive; T cruzi growth-2: inactive; T cruzi growth-3: inactive; 3T3 cytotox: inactive; 3T3 cytotox 2: inactive

How did C[C@@H]1CN([C@@H](C)CO)C(=O)c2cc(/C=C/c3ccccc3)cnc2O[C@@H]1CN(C)S(=O)(=O)c1ccccc1 do in these assays?
T cruzi growth-1: inactive; GASC1 inh: inactive; IDH1 mut inh: inactive

What do the screens show for `Cc1ccc([N+](=O)[O-])cc1S(=O)(=O)NCCOc1ccccc1Cl`?
IDH1 mut inh: inactive

Results for C[C@@H]1CCCCO[C@@H](CN(C)C(=O)Nc2ccc(F)cc2)[C@H](C)CN([C@@H](C)CO)C(=O)c2cc(NC(=O)Cc3ccccc3)ccc2O1 ?
T cruzi growth-1: inactive; GASC1 inh: inactive; IDH1 mut inh: inactive

How did C[C@H]1CN([C@@H](C)CO)C(=O)c2cc(NC(=O)Nc3cccc4ccccc34)ccc2O[C@@H]1CN(C)Cc1ccc(Cl)c(Cl)c1 do in these assays?
T cruzi growth-1: inactive; GASC1 inh: inactive; IDH1 mut inh: inactive

What do the screens show for `CCCC#Cc1cnc2c(c1)C(=O)N([C@@H](C)CO)C[C@@H](C)[C@@H](CN(C)S(=O)(=O)c1cccc(OC)c1)O2`?
T cruzi growth-1: inactive; GASC1 inh: inactive

How did C[C@H](CO)N1C[C@H](C)[C@@H](CN(C)C(=O)CC2CC2)Oc2cc(C#CCN(C)C)ccc2S1(=O)=O do in these assays?
T cruzi growth-1: 96.2; GASC1 inh: inactive; IDH1 mut inh: inactive; T cruzi growth-2: 97.8; T cruzi growth-3: inactive; 3T3 cytotox: inactive; 3T3 cytotox 2: inactive

What do the screens show for `COc1ccc(NC(=O)Cn2cnc3sc4c(c3c2=O)CCC(C)C4)cc1` (stereo not given)?
IDH1 mut inh: inactive

Results for C[C@H](CO)N1C[C@H](C)[C@H](CN(C)Cc2ccc(Oc3ccccc3)cc2)Oc2c(NC(=O)Nc3ccc4c(c3)OCO4)cccc2C1=O ?
T cruzi growth-1: inactive; GASC1 inh: inactive; IDH1 mut inh: inactive

Results for COCC#Cc1cnc2c(c1)C(=O)N([C@@H](C)CO)C[C@@H](C)[C@H](CN(C)C(=O)C1CC1)O2 ?
T cruzi growth-1: 112; GASC1 inh: inactive; T cruzi growth-2: inactive; T cruzi growth-3: inactive; 3T3 cytotox: inactive; 3T3 cytotox 2: inconclusive
